The values below come from ChEMBL document CHEMBL6134766, “Design, synthesis, and evaluation of benzhydrylpiperazine-based novel dual COX-2/5-LOX inhibitors with anti-inflammatory and anti-cancer activity” (RSC Med Chem, 2025).

Experiment [1] addresses T1, Prostaglandin G/H synthase 1 (Ovis aries, UniProt P05979).
T1 sequence (P05979 whole entry): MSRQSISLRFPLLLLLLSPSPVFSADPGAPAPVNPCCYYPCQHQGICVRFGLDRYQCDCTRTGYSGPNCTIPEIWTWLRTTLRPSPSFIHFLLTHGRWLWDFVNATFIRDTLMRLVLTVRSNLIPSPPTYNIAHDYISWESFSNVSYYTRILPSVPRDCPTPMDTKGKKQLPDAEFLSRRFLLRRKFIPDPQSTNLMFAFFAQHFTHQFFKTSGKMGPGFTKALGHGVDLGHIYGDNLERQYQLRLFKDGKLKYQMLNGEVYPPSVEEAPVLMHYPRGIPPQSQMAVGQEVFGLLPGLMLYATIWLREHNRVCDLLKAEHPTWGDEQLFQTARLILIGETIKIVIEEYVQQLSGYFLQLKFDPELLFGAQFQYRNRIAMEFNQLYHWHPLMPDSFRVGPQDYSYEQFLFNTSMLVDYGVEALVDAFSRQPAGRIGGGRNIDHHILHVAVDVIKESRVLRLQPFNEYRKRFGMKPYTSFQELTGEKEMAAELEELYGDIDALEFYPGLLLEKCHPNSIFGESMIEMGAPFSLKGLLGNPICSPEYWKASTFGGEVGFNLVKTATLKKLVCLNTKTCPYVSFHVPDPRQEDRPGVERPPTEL
As to the kind of experiment: Inhibition of ovine COX-1 using arachidonic acid as substrate in presence of hemin by TMPD reagent-based colorimetry.

Experiment [2] deals with T2, Polyunsaturated fatty acid 5-lipoxygenase (Homo sapiens, UniProt P09917).
T2 sequence (P09917 whole entry): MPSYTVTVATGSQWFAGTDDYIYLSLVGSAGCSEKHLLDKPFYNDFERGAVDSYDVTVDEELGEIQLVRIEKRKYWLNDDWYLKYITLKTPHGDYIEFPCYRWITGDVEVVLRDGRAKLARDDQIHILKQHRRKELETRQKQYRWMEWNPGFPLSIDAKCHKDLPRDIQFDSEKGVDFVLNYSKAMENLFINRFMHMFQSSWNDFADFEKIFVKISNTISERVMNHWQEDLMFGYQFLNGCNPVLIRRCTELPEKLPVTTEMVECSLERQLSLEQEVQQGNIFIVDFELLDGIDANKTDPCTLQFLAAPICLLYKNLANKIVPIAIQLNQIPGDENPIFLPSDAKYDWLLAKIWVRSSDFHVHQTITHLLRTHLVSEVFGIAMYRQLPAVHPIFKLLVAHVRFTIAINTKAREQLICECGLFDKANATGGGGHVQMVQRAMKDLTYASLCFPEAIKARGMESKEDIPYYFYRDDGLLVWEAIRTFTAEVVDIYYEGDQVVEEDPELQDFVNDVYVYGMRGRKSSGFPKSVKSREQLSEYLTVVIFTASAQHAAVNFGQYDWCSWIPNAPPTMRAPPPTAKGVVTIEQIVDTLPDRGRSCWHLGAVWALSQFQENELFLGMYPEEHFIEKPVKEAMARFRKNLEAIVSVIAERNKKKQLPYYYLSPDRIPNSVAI
The experiment can be described thus: Inhibition of 5-LOX (unknown origin) using arachidonic acid as substrate preincubated for 5 mins followed by substrate addition measured after 10 mins by spectrophotometry.

Experiment [3] relates to Rattus norvegicus. The experiment can be described thus: Cardio-protective activity in ISO-treated Wistar rat assessed as decrease in serum LDH level at 10 mg/kg, po. In kind it is functional, organism-based. The essentials:
(§1)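 Rats (n = 6/group) given ISO 100 mg kg−1 s.c., then oral test compound in 0.3% CMC; vehicle controls. Retro-orbital blood, serum separated at 4000 rpm, 4 °C, 10 min; LDH and CK-MB by commercial kits; mean ± SD.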

For experiment [4], the system named is Rattus norvegicus. The experiment can be described thus: Anti-inflammatory activity in arachidonic acid-induced paw edema Wistar rat model assessed as swelling thickness of paw at 10 mg/kg, po measured after 1 hr by digital vernier caliper (reference value: 6.51 +/- 0.37 millimeter). In kind it is functional.
For experiment [5], the system named is Rattus norvegicus. The experiment can be described thus: Anti-inflammatory activity in arachidonic acid-induced paw edema Wistar rat model assessed as protection against swelling thickness of paw at 10 mg/kg, po measured after 1 hr by digital vernier caliper (reference value: 0 %). The format is functional.
Experiment [6] relates to Rattus norvegicus. As to the kind of experiment: Cardio-protective activity in ISO-treated Wistar rat assessed as decrease in serum CK-MB level at 10 mg/kg, po. In kind it is functional, organism-based. A digest of the protocol:
as §1

Another experiment deals with A549. The experiment can be described thus: Cytotoxicity against human A549 cells assessed as growth inhibition incubated for 48 hrs by SRB assay. The following applies: A549, 48 h.
In a further experiment the test system is MIA PaCa-2. As to the kind of experiment: Cytotoxicity against human MIA PaCa-2 cells assessed as growth inhibition incubated for 48 hrs by SRB assay. The following applies: MIA PaCa-2, 48 h.
For another experiment, the system named is COLO 205. The experiment can be described thus: Cytotoxicity against human COLO 205 cells assessed as growth inhibition incubated for 48 hrs by SRB assay. To be noted: COLO 205, 48 h.

Structures can show the parent of a compound that is named as a salt. Calls of active or inactive are those of the source. No cut-off for these calls is given here.

One may read the IC50 as the midpoint of a concentration-inhibition curve. For `O=[N+]([O-])c1ccccc1-c1nnc(CN2CCN(C(c3ccccc3)c3ccc(Cl)cc3)CC2)o1` (configuration not stated), the values for the IC50 in [1] and in experiment [2] were 29.9 µM and 13.5 µM, respectively.
For `Oc1cccc(-c2nnc(CN3CCN(C(c4ccccc4)c4ccc(Cl)cc4)CC3)o2)c1` (configuration not stated), the IC50 in experiment [1] amounted to 36.3 µM; in experiment [2], 20.3 µM.
Turning to `Fc1cc(F)c(-c2nnc(CN3CCN(C(c4ccccc4)c4ccc(Cl)cc4)CC3)o2)cc1F` (configuration not stated), the IC50 in experiment [1] was 32.7 µM; in experiment [2] it was 19.9 µM.
As to `COc1cccc(-c2nnc(CN3CCN(C(c4ccccc4)c4ccc(Cl)cc4)CC3)o2)c1` (configuration not stated), the IC50 worked out at 36.3 µM in [1] and 15.3 µM in experiment [2].
For `Cc1cccc(-c2nnc(CN3CCN(C(c4ccccc4)c4ccc(Cl)cc4)CC3)o2)c1` (configuration not stated), the half-maximal inhibitory concentration (IC50) turned out to be 30.7 µM in experiment [1] and 9.89 µM in [2].
Regarding `Clc1ccc(C(c2ccccc2)N2CCN(Cc3nnc(-c4ccc(Cl)cc4Cl)o3)CC2)cc1` (configuration not stated), the figures for the IC50 in [1] and in [2] were 30.3 µM and 14.4 µM, respectively.
Turning to `Cc1ccc(-c2cc(C(F)(F)F)nn2-c2ccc(S(N)(=O)=O)cc2)cc1` [CELECOXIB], the result with Rattus norvegicus [3] and in the experiment on Rattus norvegicus [6] was inactive. Moreover, the Activity with Rattus norvegicus [4] turned out to be 1.79 mm; in the experiment on Rattus norvegicus [5], 72.59%.
For `Oc1ccc(-c2nnc(CN3CCN(C(c4ccccc4)c4ccc(Cl)cc4)CC3)o2)cc1` (configuration not stated), the IC50 in experiment [1] stood at 36.3 µM; in experiment [2], 10.8 µM.
As for `COc1ccc(-c2nnc(CN3CCN(C(c4ccccc4)c4ccc(Cl)cc4)CC3)o2)cc1` (configuration not stated), the IC50 in experiment [1] is 34.5 µM; in experiment [2], 10.3 µM.
For `Clc1ccc(C(c2ccccc2)N2CCN(Cc3nnc(-c4ccccc4)o3)CC2)cc1` (configuration not stated) the same measures were 38.4 µM and 9.81 µM.
With `Fc1ccc(-c2nnc(CN3CCN(C(c4ccccc4)c4ccc(Cl)cc4)CC3)o2)cc1` (configuration not stated), the results for the IC50 in [1] and in experiment [2] were 34.2 µM and 11.6 µM, respectively.
In the case of `O=[N+]([O-])c1cc(-c2nnc(CN3CCN(C(c4ccccc4)c4ccc(Cl)cc4)CC3)o2)ccc1Cl` (configuration not stated), the 50% inhibitory concentration (IC50) in experiment [1] came to 38.5 µM; in experiment [2], 11.2 µM.
Consider `Fc1ccc(-c2nnc(CN3CCN(C(c4ccccc4)c4ccc(Cl)cc4)CC3)o2)c(F)c1` (configuration not stated), for which the figures for the 50% inhibitory concentration (IC50) in experiment [1] and in experiment [2] were 34.8 µM and 9.33 µM, respectively.
Take `FC(F)(F)c1ccc(-c2nnc(CN3CCN(C(c4ccccc4)c4ccc(Cl)cc4)CC3)o2)cc1` (configuration not stated): the IC50 is 27 µM in [1] and 13.7 µM in experiment [2].
Take `Cc1ccc(-c2nnc(CN3CCN(C(c4ccccc4)c4ccc(Cl)cc4)CC3)o2)cc1` (configuration not stated): the IC50 is 32.1 µM in [1] and 18.1 µM in experiment [2].
On to `O=[N+]([O-])c1cc(-c2nnc(CN3CCN(C(c4ccccc4)c4ccc(Cl)cc4)CC3)o2)cc([N+](=O)[O-])c1` (configuration not stated), for which the IC50 in experiment [1] stood at 37.7 µM; in [2] it was 18 µM.
What is called GI50 is the concentration at which growth is held to half of that of the control. Take `COc1cccc2c1C(=O)c1c(O)c3c(c(O)c1C2=O)C[C@@](O)(C(=O)CO)C[C@@H]3O[C@H]1C[C@H](N)[C@H](O)[C@H](C)O1` [DOXORUBICIN HYDROCHLORIDE]: the GI50 in the experiment on A549 is 0.077 µM; in the experiment with MIA PaCa-2 it was 0.002 µM; in the experiment with COLO 205, 0.1 µM.
In the case of `N#Cc1cccc(-c2nnc(CN3CCN(C(c4ccccc4)c4ccc(Cl)cc4)CC3)o2)c1` (configuration not stated), the IC50 in experiment [1] is 23 µM; in experiment [2] it was 15 µM.
Consider `N#Cc1ccc(-c2nnc(CN3CCN(C(c4ccccc4)c4ccc(Cl)cc4)CC3)o2)cc1` (configuration not stated), for which the results for the IC50 in experiment [1] and in [2] were 25.5 µM and 13.5 µM, respectively.
On to `Clc1ccc(C(c2ccccc2)N2CCN(Cc3nnc(-c4cccc(Cl)c4)o3)CC2)cc1` (configuration not stated), for which the concentration for half-maximal inhibition (IC50) in experiment [1] came to 32 µM; in [2], 16.2 µM.
As to `FC(F)(F)Oc1ccc(-c2nnc(CN3CCN(C(c4ccccc4)c4ccc(Cl)cc4)CC3)o2)cc1` (configuration not stated), the IC50 in [1] came out at 27.9 µM; in [2] it was 9.4 µM.
Turning to `CC(c1cc2ccccc2s1)N(O)C(N)=O` (configuration not stated) [ZILEUTON], the Activity in the experiment with Rattus norvegicus [4] is 3.39 mm; in the experiment on Rattus norvegicus [5], 47.95%.
